Compounds with a hit are over-represented: about 2.7% of the library has one in this group of screens.
PAFAH2 FP inh = PAFAH2 enzyme inhibitors, primary screen, biochemical, fluorescence polarization, human | inhibition, % at 3.39 µM | hit rate 0.99% among 340,000 | Platelet-activating factor acetylhydrolase 2, cytoplasmic (Homo sapiens), Q99487 | recombinant PAFAH2, FP-rhodamine activity probe;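 active = inhibition above the mean over all tested compounds plus 3 SD, cut at about 30% in these data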;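 also: inhibitors block probe labeling of enzyme so polarization drops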
PAFAH1B3 FP inh = PAFAH1B3 enzyme inhibitors, primary screen, biochemical, fluorescence polarization, human | inhibition, % at 3.39 µM | recombinant PAFAH1B3, FP-rhodamine probe | hit rate 0.28% among 340,000 | Platelet-activating factor acetylhydrolase IB subunit alpha1 (Homo sapiens), Q15102 | AID 492972, 2010;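 active = inhibition above the screen-wide average of all tested compounds plus 3 SD, cut at about 25% in these data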
Target sequence (Q15102 whole entry, looked up): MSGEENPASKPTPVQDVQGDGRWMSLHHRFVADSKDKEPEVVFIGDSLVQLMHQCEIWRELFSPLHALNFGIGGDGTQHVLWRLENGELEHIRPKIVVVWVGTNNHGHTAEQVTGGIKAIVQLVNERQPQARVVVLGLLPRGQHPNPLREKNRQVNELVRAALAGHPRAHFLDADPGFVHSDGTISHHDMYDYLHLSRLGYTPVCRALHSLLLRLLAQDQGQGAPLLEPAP
RBBP9 inh = human RBBP9 inhibitors, primary screen, biochemical, fluorescence polarization, FP-Rh probe, HTS. hit rate 0.2% among 220,000. recombinant RBBP9. inhibition, % at 7.94 µM. AID 1515, 2009;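 active = inhibition above the campaign mean of all tested compounds plus 3 SD, cut at about 14% in these data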
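Measured by: FP readout at 525/598 nm; material: recombinant human RBBP9; also added: Serine-hydrolase probe FP-Rh, 375 nM pre-mixing; medium: Tris buffer pH 8.0, NaCl, Pluronic; replication: one well per compound; doses: one concentration, 7.94 µM nominal, 0.794% DMSO; timing: preincubation 30 min plus labeling 45 min at 25 °C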
PAFAH1B2 inh = PAFAH1B2 enzyme inhibitors, primary screen, biochemical, fluorescence polarization, human; AID 492953, 2010; inhibition, % at 3.39 µM; hit rate 1.2% among 340,000; Platelet-activating factor acetylhydrolase IB subunit alpha2 (Homo sapiens), P68402; recombinant PAFAH1B2, FP-rhodamine activity probe;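 active = inhibition above the mean of all tested compounds plus 3 SD, cut at about 24% in these data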
Target sequence (P68402 whole entry, looked up): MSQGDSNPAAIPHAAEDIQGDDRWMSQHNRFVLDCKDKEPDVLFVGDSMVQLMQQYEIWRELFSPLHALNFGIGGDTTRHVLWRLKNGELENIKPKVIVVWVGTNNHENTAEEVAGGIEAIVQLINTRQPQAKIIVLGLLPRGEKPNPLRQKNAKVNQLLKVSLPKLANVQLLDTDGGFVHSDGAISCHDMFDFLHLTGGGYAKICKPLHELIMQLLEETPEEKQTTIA
pPAFAH FP inh = pPAFAH enzyme inhibitors, primary screen, biochemical, fluorescence polarization, human; Platelet-activating factor acetylhydrolase (Homo sapiens), Q13093; recombinant pPAFAH, FP-rhodamine probe fluorescence polarization; inhibition, % at 3.39 µM; hit rate 1.5% among 330,000; AID 463082, 2010;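 active = inhibition above the mean inhibition across the screen plus 3 SD, cut at about 25% in these data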;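 also: inhibitors block binding of the rhodamine activity-based probe so polarization drops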
PAFAH2 confirm = PAFAH2 enzyme inhibitors, confirmation, biochemical, fluorescence polarization, human. shares compounds with PAFAH2 FP inh. recombinant PAFAH2, FP-rhodamine activity probe. inhibition, % at 3.39 µM. hit rate 65% among 2,300. AID 493030, 2011;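 active = mean inhibition over three repeats above a set limit taken from the earlier primary screen, cut at about 30% in these data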;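 also: inhibitor blocks binding of rhodamine activity probe so polarization falls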
Numbers stand for hits; . = inactive; / = no result shown.

SMILES	PAFAH2 FP inh	PAFAH1B3 FP inh	RBBP9 inh	PAFAH1B2 inh	pPAFAH FP inh	PAFAH2 confirm
COc1cc(/C=N/N2CCN(c3ccccc3)CC2)cc(OC)c1OC(C)=O	.	.	/	.	.	/
Cc1cc(C)n(-c2ccc(C(=O)OCC(=O)Nc3ccccc3F)cc2)n1	62	.	/	.	.	51
O=C(/C=C/c1ccco1)OCc1nnc(-c2ccccc2)o1	67.7	.	.	.	.	54.5
O=C(COC(=O)c1ccc2c(c1)OCO2)NC1CCCCC1	89.1	.	/	.	.	81.9
Cc1ccc(C(=O)OCC(=O)NCc2cccs2)cc1	53	.	.	.	.	46
N#CCC(=O)Nc1ccc(C(=O)OCC(=O)NNC(=O)c2ccc(Cl)cc2)cc1	.	.	/	.	.	/
CC(NC(=O)COC(=O)c1c[nH]c2ccccc12)c1ccccc1 (stereo not given)	54.6	.	/	.	.	52.2
O=C(COC(=O)/C=C/c1ccc(S(=O)(=O)N2CCOCC2)cc1)NCc1ccc(F)cc1	38.7	.	.	.	.	34.5
Cc1cc(NCCCO)n2nc(-c3cccs3)cc2n1	.	.	.	.	.	/
COc1cccc(/C=C/C(=O)OCC(=O)Nc2ccc(Cl)c(S(=O)(=O)N(C)C)c2)c1	68	.	.	.	.	69
O=C(CN1C(=O)S/C(=C\c2ccccc2F)C1=O)NC1C=CS(=O)(=O)C1 (stereo not given)	.	.	/	.	.	/
COc1ccccc1C(CNc1nc(C(F)(F)F)nc2ccccc12)N(C)C (stereo not given)	.	.	/	.	.	/
Cc1cccc(NC(=S)N(CCCN2CCOCC2)Cc2ccco2)c1	.	.	.	.	.	/
CC(=O)Oc1ccc2nc(/C=C/c3ccccc3)oc(=O)c2c1	76	.	/	.	.	71
Cc1ccc(C(=O)COC(=O)c2cccc(O)c2)s1	.	.	/	.	/	/
O=C(COC(=O)c1cc(Cl)ccc1[N+](=O)[O-])NCc1ccc(Cl)cc1Cl	30.0	.	.	.	.	.
CC1CCc2sc(C(=O)OCC(=O)NCc3ccc(F)cc3)cc2C1 (stereo not given)	46	.	.	.	.	40
C/C(=N/NC(=O)CN(c1ccccc1)S(=O)(=O)c1ccccc1)c1ccccc1O	.	.	/	.	.	/
O=c1oc(-c2ccccc2NS(=O)(=O)c2ccccc2)nc2ccccc12	77	.	.	.	.	67
O=C1CC(c2ccc(S(=O)(=O)Nc3cc(C(F)(F)F)cc(C(F)(F)F)c3)cc2)CN1 (stereo not given)	.	.	.	.	.	/
CC1CCCC(NC(=O)COC(=O)c2ccccc2[N+](=O)[O-])C1C (stereo not given)	65	.	.	.	.	57
O=C(COC(=O)c1ccco1)NCc1cccs1	34	.	.	.	.	.
O=C(CCN1CCN(Cc2ccccc2)CC1)Nc1cccc(Br)c1	.	.	/	.	.	/
Cc1cc(C)nc(SSc2nc(C)cc(C)n2)n1	.	.	/	.	.	/
O=C(NCc1ccccc1)c1cccc(NS(=O)(=O)c2cccc3cccnc23)c1	.	.	.	.	.	/
SMILES	PAFAH2 FP inh	PAFAH1B3 FP inh	RBBP9 inh	PAFAH1B2 inh	pPAFAH FP inh	PAFAH2 confirm
NCCc1ccn[nH]1	.	.	/	.	.	/
COc1cccc(C(=O)O/N=C(\N)CS(=O)(=O)c2ccccc2)c1	64.4	.	/	.	.	45.2
COc1ccc(NC(=O)/C(Cl)=C(/Cl)S(=O)(=O)Cc2ccccc2)cn1	41.0	.	.	.	/	.
CC/C(=N\NC(=O)c1csc(C)c1C)c1cccs1	.	.	.	.	.	/
CCOCc1c(C(=O)OCC(=O)Nc2ccc(C)c(S(=O)(=O)N(C)C)c2)oc2ccccc12	58	.	.	.	.	45
Cc1cc(C(=O)N/N=C2\CCCC(=O)C2)c(C)o1	.	.	/	.	/	/
